Test results taken from ChEMBL document CHEMBL1255376, “Comparative surveillance study of telavancin activity against recently collected gram-positive clinical isolates from across the United States” (2008).
Converted amounts (≈) assume the structure as drawn.

Columns and labels:
Type in all cases: functional
Streptococcus sp. [1] = experiment: Antibacterial activity against Streptococcus sp. Group F clinical isolate by broth microdilution method
How it was run: (§1)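 MIC by CLSI broth microdilution in frozen microtiter trays holding serial dilutions of each agent, prepared from standard laboratory powders. Comparator susceptibility interpreted with CLSI breakpoints.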

Streptococcus mitis = experiment: Antibacterial activity against Streptococcus mitis clinical isolate by broth microdilution method
How it was run: as §1, with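 “powders. E. faecalis ATCC 29212 and ATCC 51299, S. aureus ATCC 29213 and S. pneumoniae ATCC 49619 run in parallel as quality-control strains.” for “powders.”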

Streptococcus sp. [2] = experiment: Antibacterial activity against Streptococcus sp. clinical isolate by broth microdilution method; how it was run: as §1
Staphylococcus hominis [3] = experiment: Antibacterial activity against methicillin-resistant coagulase-negative Staphylococcus hominis clinical isolate by broth microdilution method
How it was run: (§2)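 MICs by CLSI broth microdilution in frozen trays pre-loaded with serial dilutions of each agent. Quality-control strains run in parallel: E. faecalis ATCC 29212 and ATCC 51299, S. aureus ATCC 29213, S. pneumoniae ATCC 49619. Comparator susceptibility categories follow CLSI breakpoints. Methicillin resistance in staphylococci assigned from the oxacillin MIC.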

Staphylococcus aureus [4] = experiment: Antibacterial activity against methicillin-resistant Staphylococcus aureus
Staphylococcus aureus [5] = experiment: Antibacterial activity against vancomycin-, methicillin-resistant Staphylococcus aureus VRS1 by broth microdilution method
How it was run: (§3)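 VISA and VRSA strains from the NARSA repository were tested separately from the surveillance isolates. MICs by CLSI broth microdilution in frozen trays with serial dilutions. Quality-control strains run in parallel. Susceptibility categories follow CLSI breakpoints, and methicillin resistance was assigned from the oxacillin MIC.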

[6] = test system: Streptococcus intermedius; experiment: Antibacterial activity against Streptococcus intermedius clinical isolate by broth microdilution method
How it was run: as §1, with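 “powders. E. faecalis ATCC 29212 and ATCC 51299, S. aureus ATCC 29213 and S. pneumoniae ATCC 49619 run in parallel as quality-control strains.” for “powders.”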

[7] = test system: Staphylococcus haemolyticus; experiment: Antibacterial activity against methicillin-resistant coagulase-negative Staphylococcus haemolyticus clinical isolate by broth microdilution method; how it was run: as §2
Enterococcus faecium [8] = experiment: Antibacterial activity against vancomycin-susceptible Enterococcus faecium clinical isolate by broth microdilution method
How it was run: as §1, with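 “powders. E. faecalis ATCC 29212 and ATCC 51299, S. aureus ATCC 29213 and S. pneumoniae ATCC 49619 run in parallel as quality-control strains.” for “powders.”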

Staphylococcus capitis [9] = experiment: Antibacterial activity against daptomycin-nonsusceptible Staphylococcus capitis isolate 1285355 by broth microdilution method
How it was run: as §1, with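 “powders. E. faecalis ATCC 29212 and ATCC 51299, S. aureus ATCC 29213 and S. pneumoniae ATCC 49619 run in parallel as quality-control strains.” for “powders.”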

Streptococcus oralis = experiment: Antibacterial activity against Streptococcus oralis clinical isolate by broth microdilution method
How it was run: as §1, with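 “powders. E. faecalis ATCC 29212 and ATCC 51299, S. aureus ATCC 29213 and S. pneumoniae ATCC 49619 run in parallel as quality-control strains.” for “powders.”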

Streptococcus pneumoniae [10] = experiment: Antibacterial activity against penicillin resistant Streptococcus pneumoniae clinical isolate by broth microdilution method; how it was run: as §2
Streptococcus sanguinis = experiment: Antibacterial activity against Streptococcus sanguinis clinical isolate by broth microdilution method
How it was run: as §1, with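 “powders. E. faecalis ATCC 29212 and ATCC 51299, S. aureus ATCC 29213 and S. pneumoniae ATCC 49619 run in parallel as quality-control strains.” for “powders.”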

Staphylococcus xylosus [11] = experiment: Antibacterial activity against methicillin-susceptible coagulase-negative Staphylococcus xylosus clinical isolate by broth microdilution method; how it was run: as §2
Staphylococcus capitis [12] = experiment: Antibacterial activity against methicillin-susceptible coagulase-negative Staphylococcus capitis clinical isolate by broth microdilution method; how it was run: as §2
Staphylococcus simulans [13] = experiment: Antibacterial activity against methicillin-resistant coagulase-negative Staphylococcus simulans clinical isolate by broth microdilution method; how it was run: as §2
Staphylococcus [14] = experiment: Antibacterial activity against daptomycin-nonsusceptible coagulase-negative Staphylococcus isolate 1285835 by broth microdilution method
How it was run: as §1, with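 “powders. E. faecalis ATCC 29212 and ATCC 51299, S. aureus ATCC 29213 and S. pneumoniae ATCC 49619 run in parallel as quality-control strains.” for “powders.”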

Enterococcus faecalis [15] = experiment: Antibacterial activity against vancomycin-resistant and teichoplanin-susceptible Enterococcus faecalis clinical isolate by broth microdilution method; how it was run: as §2
[16] = test system: Staphylococcus epidermidis; experiment: Antibacterial activity against methicillin-susceptible coagulase-negative Staphylococcus epidermidis clinical isolate by broth microdilution method; how it was run: as §2
Mammaliicoccus sciuri [17] = experiment: Antibacterial activity against methicillin-susceptible coagulase-negative Staphylococcus sciuri clinical isolate by broth microdilution method; how it was run: as §2
[18] = test system: Streptococcus constellatus; experiment: Antibacterial activity against Streptococcus constellatus clinical isolate by broth microdilution method
How it was run: as §1, with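 “powders. E. faecalis ATCC 29212 and ATCC 51299, S. aureus ATCC 29213 and S. pneumoniae ATCC 49619 run in parallel as quality-control strains.” for “powders.”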

[19] = test system: Staphylococcus saprophyticus; experiment: Antibacterial activity against methicillin-resistant coagulase-negative Staphylococcus saprophyticus clinical isolate by broth microdilution method; how it was run: as §2
Enterococcus faecium [20] = experiment: Antibacterial activity against vancomycin-resistant and teichoplanin-susceptible Enterococcus faecium clinical isolate by broth microdilution method; how it was run: as §2
Streptococcus pyogenes = experiment: Antibacterial activity against Streptococcus pyogenes clinical isolate by broth microdilution method
How it was run: as §1, with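 “powders. E. faecalis ATCC 29212 and ATCC 51299, S. aureus ATCC 29213 and S. pneumoniae ATCC 49619 run in parallel as quality-control strains.” for “powders.”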

Enterococcus faecalis [21] = experiment: Antibacterial activity against vancomycin- and teichoplanin-nonsusceptible Enterococcus faecalis clinical isolate by broth microdilution method; how it was run: as §2
Staphylococcus aureus [22] = experiment: Antibacterial activity against methicillin-resistant Staphylococcus aureus clinical isolate by broth microdilution method; how it was run: as §2
Streptococcus pneumoniae [23] = experiment: Antibacterial activity against penicillin intermediate Streptococcus pneumoniae clinical isolate by broth microdilution method; how it was run: as §2
Staphylococcus [24] = experiment: Antibacterial activity against methicillin-resistant coagulase-negative unspeciated Staphylococcus clinical isolate by broth microdilution method; how it was run: as §2
Staphylococcus hominis [25] = experiment: Antibacterial activity against methicillin-susceptible coagulase-negative Staphylococcus hominis clinical isolate by broth microdilution method; how it was run: as §2
Staphylococcus capitis [26] = experiment: Antibacterial activity against methicillin-resistant coagulase-negative Staphylococcus capitis clinical isolate by broth microdilution method; how it was run: as §2
Staphylococcus simulans [27] = experiment: Antibacterial activity against methicillin-susceptible coagulase-negative Staphylococcus simulans clinical isolate by broth microdilution method; how it was run: as §2
Staphylococcus aureus [28] = experiment: Antibacterial activity against vancomycin-, methicillin-resistant Staphylococcus aureus VRS3 by broth microdilution method; how it was run: as §3
[29] = test system: Staphylococcus haemolyticus; experiment: Antibacterial activity against methicillin-susceptible coagulase-negative Staphylococcus haemolyticus clinical isolate by broth microdilution method; how it was run: as §2
Staphylococcus xylosus [30] = experiment: Antibacterial activity against methicillin-resistant coagulase-negative Staphylococcus xylosus clinical isolate by broth microdilution method; how it was run: as §2
Staphylococcus cohnii = experiment: Antibacterial activity against methicillin-resistant coagulase-negative Staphylococcus cohnii clinical isolate by broth microdilution method; how it was run: as §2
[31] = test system: Staphylococcus saprophyticus; experiment: Antibacterial activity against methicillin-susceptible coagulase-negative Staphylococcus saprophyticus clinical isolate by broth microdilution method; how it was run: as §2
Streptococcus equinus = experiment: Antibacterial activity against Streptococcus bovis clinical isolate by broth microdilution method
How it was run: as §1, with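 “powders. E. faecalis ATCC 29212 and ATCC 51299, S. aureus ATCC 29213 and S. pneumoniae ATCC 49619 run in parallel as quality-control strains.” for “powders.”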

Mammaliicoccus sciuri [32] = experiment: Antibacterial activity against methicillin-resistant coagulase-negative Staphylococcus sciuri clinical isolate by broth microdilution method; how it was run: as §2
Staphylococcus aureus [33] = experiment: Antibacterial activity against vancomycin-intermediate methicillin-resistant Staphylococcus aureus NRS17 by broth microdilution method; how it was run: as §3

## CCCCCCCCCCNCCN[C@@]1(C)C[C@H](O[C@H]2[C@H](Oc3c4cc5cc3Oc3ccc(cc3Cl)[C@@H](O)[C@@H](NC(=O)[C@@H](CC(C)C)NC)C(=O)N[C@@H](CC(N)=O)C(=O)N[C@H]5C(=O)N[C@H]3C(=O)N[C@H](C(=O)N[C@H](C(=O)O)c5cc(O)c(CNCP(=O)(O)O)c(O)c5-c5cc3ccc5O)[C@H](O)c3ccc(c(Cl)c3)O4)O[C@H](CO)[C@@H](O)[C@@H]2O)O[C@@H](C)[C@H]1O [TELAVANCIN]
Streptococcus sp. [1]
  MIC: 0.03 µg/mL (≈ 0.0171 µM)
  MIC50: 0.03 µg/mL (≈ 0.0171 µM)
  MIC90: 0.06 µg/mL (≈ 0.0342 µM)
Streptococcus mitis
  MIC50: 0.03 µg/mL (≈ 0.0171 µM)
  MIC90: 0.12 µg/mL (≈ 0.0684 µM)
Streptococcus sp. [2]
  MIC50: 0.03 µg/mL (≈ 0.0171 µM)
  MIC90: 0.12 µg/mL (≈ 0.0684 µM)
Staphylococcus hominis [3]
  MIC50: 0.25 µg/mL (≈ 0.142 µM)
  MIC90: 0.5 µg/mL (≈ 0.285 µM)
Staphylococcus aureus [4]
  MIC50: 0.14 µM (≈ 0.246 µg/mL)
Staphylococcus aureus [5]
  MIC: 4 µg/mL (≈ 2.28 µM)
[6]
  MIC50: 0.03 µg/mL (≈ 0.0171 µM)
  MIC90: 0.12 µg/mL (≈ 0.0684 µM)
[7]
  MIC50: 0.25 µg/mL (≈ 0.142 µM)
  MIC90: 0.5 µg/mL (≈ 0.285 µM)
Enterococcus faecium [8]
  MIC50: 0.12 µg/mL (≈ 0.0684 µM)
  MIC90: 0.25 µg/mL (≈ 0.142 µM)
Staphylococcus capitis [9]
  MIC: 1 µg/mL (≈ 0.57 µM)
Streptococcus oralis
  MIC50: 0.03 µg/mL (≈ 0.0171 µM)
  MIC90: 0.12 µg/mL (≈ 0.0684 µM)
Streptococcus pneumoniae [10]
  MIC50: 0.015 µg/mL (≈ 0.00854 µM)
  MIC90: 0.015 µg/mL (≈ 0.00854 µM)
Streptococcus sanguinis
  MIC50: 0.03 µg/mL (≈ 0.0171 µM)
  MIC90: 0.12 µg/mL (≈ 0.0684 µM)
Staphylococcus xylosus [11]
  MIC50: 0.25 µg/mL (≈ 0.142 µM)
  MIC90: 0.5 µg/mL (≈ 0.285 µM)
Staphylococcus capitis [12]
  MIC50: 0.25 µg/mL (≈ 0.142 µM)
  MIC90: 0.5 µg/mL (≈ 0.285 µM)
Staphylococcus simulans [13]
  MIC50: 0.25 µg/mL (≈ 0.142 µM)
  MIC90: 0.5 µg/mL (≈ 0.285 µM)
Staphylococcus [14]
  MIC: 0.5 µg/mL (≈ 0.285 µM)
Enterococcus faecalis [15]
  MIC: 0.25 µg/mL (≈ 0.142 µM)
[16]
  MIC50: 0.25 µg/mL (≈ 0.142 µM)
  MIC90: 0.5 µg/mL (≈ 0.285 µM)
Mammaliicoccus sciuri [17]
  MIC50: 0.25 µg/mL (≈ 0.142 µM)
  MIC90: 0.5 µg/mL (≈ 0.285 µM)
[18]
  MIC50: 0.03 µg/mL (≈ 0.0171 µM)
  MIC90: 0.12 µg/mL (≈ 0.0684 µM)
[19]
  MIC50: 0.25 µg/mL (≈ 0.142 µM)
  MIC90: 0.5 µg/mL (≈ 0.285 µM)
Enterococcus faecium [20]
  MIC50: 0.25 µg/mL (≈ 0.142 µM)
  MIC90: 2 µg/mL (≈ 1.14 µM)
Streptococcus pyogenes
  MIC50: 0.03 µg/mL (≈ 0.0171 µM)
  MIC90: 0.06 µg/mL (≈ 0.0342 µM)
Enterococcus faecalis [21]
  MIC50: 8 µg/mL (≈ 4.56 µM)
  MIC90: 16 µg/mL (≈ 9.11 µM)
Staphylococcus aureus [22]
  MIC50: 0.25 µg/mL (≈ 0.142 µM)
  MIC90: 0.25 µg/mL (≈ 0.142 µM)
Streptococcus pneumoniae [23]
  MIC50: 0.015 µg/mL (≈ 0.00854 µM)
  MIC90: 0.015 µg/mL (≈ 0.00854 µM)
Staphylococcus [24]
  MIC50: 0.25 µg/mL (≈ 0.142 µM)
  MIC90: 0.5 µg/mL (≈ 0.285 µM)
Staphylococcus hominis [25]
  MIC50: 0.25 µg/mL (≈ 0.142 µM)
  MIC90: 0.5 µg/mL (≈ 0.285 µM)
Staphylococcus capitis [26]
  MIC50: 0.25 µg/mL (≈ 0.142 µM)
  MIC90: 0.5 µg/mL (≈ 0.285 µM)
Staphylococcus simulans [27]
  MIC50: 0.25 µg/mL (≈ 0.142 µM)
  MIC90: 0.5 µg/mL (≈ 0.285 µM)
Staphylococcus aureus [28]
  MIC: 4 µg/mL (≈ 2.28 µM)
[29]
  MIC50: 0.25 µg/mL (≈ 0.142 µM)
  MIC90: 0.5 µg/mL (≈ 0.285 µM)
Staphylococcus xylosus [30]
  MIC50: 0.25 µg/mL (≈ 0.142 µM)
  MIC90: 0.5 µg/mL (≈ 0.285 µM)
Staphylococcus cohnii
  MIC50: 0.25 µg/mL (≈ 0.142 µM)
  MIC90: 0.5 µg/mL (≈ 0.285 µM)
[31]
  MIC50: 0.25 µg/mL (≈ 0.142 µM)
  MIC90: 0.5 µg/mL (≈ 0.285 µM)
Streptococcus equinus
  MIC50: 0.03 µg/mL (≈ 0.0171 µM)
  MIC90: 0.12 µg/mL (≈ 0.0684 µM)
Mammaliicoccus sciuri [32]
  MIC50: 0.25 µg/mL (≈ 0.142 µM)
  MIC90: 0.5 µg/mL (≈ 0.285 µM)
Staphylococcus aureus [33]
  MIC: 1 µg/mL (≈ 0.57 µM)
